Measurements as given in article PMC9444296 (Investigative Radiology, 2022).
Entries after “also recorded” stand apart in the source; their conditions may differ. Where two headings read alike, the source gives them in different places.

Columns and labels:
Gd = type: physicochemical; conditions: HPLC-UV
Outline: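 Test compound at 0.25 mM (final) was incubated with 0.25 mM DOTA, DTPA, HP-DO3A or EDTA, or with 0.50 mM ZnCl₂. Buffers were 0.05 M acetate pH 5 or 0.05 M Tris pH 7.4, at room temperature (25°C) or 37.5°C, for up to 30 days. Intact compound remaining was measured by HPLC-UV (C18; 0.08% TFA acetonitrile/water).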

[1] = Metabolic pathway study in human liver microsomes; type: in vitro ADME; conditions: 1 μM, 2 hours
CYP2C19 = CYP2C19 (Homo sapiens, UniProt P33261); test: CYP2C19 inhibition in human liver microsomes; type: in vitro ADME; conditions: 0.01, 0.1, 1, 10, and 100 μM, pooled human liver microsomes 0.5 mg/mL
OATP1B3 = OATP1B3 (Homo sapiens, UniProt Q9NPD5); test: OATP1B3 inhibition, HEK293 cells; type: in vitro ADME; conditions: 1, 5, 10, 50, and 100 μM
OAT3 = OAT3 (Homo sapiens, UniProt Q8TCC7); test: OAT3 inhibition, HEK293 cells; type: in vitro ADME; conditions: 1, 5, 10, 50, and 100 μM
MAOA = MAOA (Homo sapiens, UniProt P21397); test: SAFETYscan E/IC50 assay, MAOA; type: biochemical; conditions: concentration range 0.005 to 100 μM
Outline: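 Contract-laboratory in vitro panel of 78 targets, run in agonist and/or antagonist modes under provider SOPs over 0.005 to 100 μM. Panel formats included enzyme fragment complementation, FLIPR-based cellular assays, kinase binding and enzymatic assays.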

[2] = Pharmacokinetics in SD rats; type: in vivo, rat; conditions: for AUC: AUC 0-4h; for AUC / AUCINF / C0 / Cl / MRT / T1/2 / Vz: Gd by ICP-MS, NCA, n = 3
Outline: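 SD rats (3/sex) received a single IV dose of 0.04, 0.1 or 0.2 mmol/kg. Jugular blood was drawn predose and at 2, 5, 10, 15, 30 and 45 min and 1, 2, 3 and 4 h. Parameters were derived by noncompartmental analysis.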

Excretion in SD rats = type: in vivo, rat
Outline: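 Non-GLP study in SD rats given a single IV dose of 0.1 mmol/kg. One group (3/sex) gave urine and feces predose and at 0–4, 4–8, 8–24, 24–48, 48–72, 72–96, 96–120 and 120–144 h. A second group with conscious biliary cannulation gave bile 30 min predose and at 0–1, 1–2, 2–4, 4–6 and 6–8 h. Gd was measured by ICP-MS.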

beagle dogs = test: Single and repeated dose toxicity and toxicokinetics in beagle dogs; type: in vivo, dog; conditions: for accumulation ratio AUC0–24h (D14)/AUC0–24h (D1) of Gd: 14 days
Outline: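 GLP study in beagle dogs aged 6–7 months (M 7.34–10.58 kg, F 6.50–9.87 kg). Dosing was a single IV 0.70 mmol/kg or daily IV 0.07, 0.21 or 0.70 mmol/kg/d for 2 weeks, with saline placebo and a 2-week recovery. Clinical observation, organ weights and macro/microscopic histopathology were done. Gd accumulation ratio was AUC0–24h(D14)/AUC0–24h(D1).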

CYP2B6 = CYP2B6 (Homo sapiens, UniProt P20813); conditions: 0.01, 0.1, 1, 10, and 100 μM, pooled human liver microsomes 0.5 mg/mL
hERG = hERG (Homo sapiens, UniProt Q12809); conditions: HEK293, whole-cell patch clamp
[3] = SD rat ♀, 0.04 mmol/kg single IV
[4] = SD rat ♀, 0.1 mmol/kg single IV
[5] = SD rat ♀, 0.2 mmol/kg single IV
[6] = SD rat ♂, 0.04 mmol/kg single IV
[7] = SD rat ♂, 0.1 mmol/kg single IV
[8] = SD rat ♂, 0.2 mmol/kg single IV

Chain of hERG (Q12809 whole entry): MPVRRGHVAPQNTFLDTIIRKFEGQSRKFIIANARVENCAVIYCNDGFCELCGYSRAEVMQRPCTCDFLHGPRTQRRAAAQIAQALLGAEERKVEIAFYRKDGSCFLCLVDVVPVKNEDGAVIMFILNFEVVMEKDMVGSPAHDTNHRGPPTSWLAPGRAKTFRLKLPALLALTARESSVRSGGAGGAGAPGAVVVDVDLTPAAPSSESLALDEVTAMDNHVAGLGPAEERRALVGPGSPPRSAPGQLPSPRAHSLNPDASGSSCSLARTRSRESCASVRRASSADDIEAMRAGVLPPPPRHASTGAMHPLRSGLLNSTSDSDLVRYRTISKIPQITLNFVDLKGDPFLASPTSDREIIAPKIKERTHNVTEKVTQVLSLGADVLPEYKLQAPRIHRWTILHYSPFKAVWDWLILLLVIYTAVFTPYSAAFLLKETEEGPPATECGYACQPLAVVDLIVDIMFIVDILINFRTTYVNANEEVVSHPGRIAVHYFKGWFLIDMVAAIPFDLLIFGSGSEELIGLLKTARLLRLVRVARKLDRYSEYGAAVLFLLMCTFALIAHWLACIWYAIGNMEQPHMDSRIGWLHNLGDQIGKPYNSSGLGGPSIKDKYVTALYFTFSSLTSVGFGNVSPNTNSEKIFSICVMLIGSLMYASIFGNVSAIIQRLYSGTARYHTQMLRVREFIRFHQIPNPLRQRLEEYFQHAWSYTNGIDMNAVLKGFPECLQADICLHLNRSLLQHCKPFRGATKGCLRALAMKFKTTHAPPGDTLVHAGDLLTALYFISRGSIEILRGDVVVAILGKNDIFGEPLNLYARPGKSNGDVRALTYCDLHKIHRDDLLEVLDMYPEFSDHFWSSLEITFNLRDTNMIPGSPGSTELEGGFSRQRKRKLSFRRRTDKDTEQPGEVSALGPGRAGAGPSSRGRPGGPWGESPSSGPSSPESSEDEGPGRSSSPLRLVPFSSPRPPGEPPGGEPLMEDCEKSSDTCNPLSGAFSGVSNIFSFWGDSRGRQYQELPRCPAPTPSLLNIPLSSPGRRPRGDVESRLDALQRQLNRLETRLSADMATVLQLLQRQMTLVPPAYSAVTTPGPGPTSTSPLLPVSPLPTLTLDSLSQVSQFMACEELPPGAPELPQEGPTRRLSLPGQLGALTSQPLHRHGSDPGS
Chain of OAT3 (Q8TCC7 whole entry): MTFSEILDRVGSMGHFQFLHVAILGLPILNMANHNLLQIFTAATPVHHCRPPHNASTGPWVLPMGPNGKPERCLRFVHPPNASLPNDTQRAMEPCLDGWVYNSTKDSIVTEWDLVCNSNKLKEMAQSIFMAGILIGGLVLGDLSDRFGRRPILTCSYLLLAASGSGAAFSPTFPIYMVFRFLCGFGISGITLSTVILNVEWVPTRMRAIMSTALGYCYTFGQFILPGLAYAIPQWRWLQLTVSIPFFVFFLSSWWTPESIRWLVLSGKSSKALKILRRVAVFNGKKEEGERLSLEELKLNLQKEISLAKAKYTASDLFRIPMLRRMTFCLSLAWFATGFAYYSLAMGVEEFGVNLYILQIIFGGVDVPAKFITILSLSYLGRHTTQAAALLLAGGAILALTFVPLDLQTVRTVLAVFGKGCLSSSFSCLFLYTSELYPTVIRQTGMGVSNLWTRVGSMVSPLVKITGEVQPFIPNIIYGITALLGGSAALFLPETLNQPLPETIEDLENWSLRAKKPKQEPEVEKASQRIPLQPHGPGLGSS
Chain of OATP1B3 (Q9NPD5 whole entry): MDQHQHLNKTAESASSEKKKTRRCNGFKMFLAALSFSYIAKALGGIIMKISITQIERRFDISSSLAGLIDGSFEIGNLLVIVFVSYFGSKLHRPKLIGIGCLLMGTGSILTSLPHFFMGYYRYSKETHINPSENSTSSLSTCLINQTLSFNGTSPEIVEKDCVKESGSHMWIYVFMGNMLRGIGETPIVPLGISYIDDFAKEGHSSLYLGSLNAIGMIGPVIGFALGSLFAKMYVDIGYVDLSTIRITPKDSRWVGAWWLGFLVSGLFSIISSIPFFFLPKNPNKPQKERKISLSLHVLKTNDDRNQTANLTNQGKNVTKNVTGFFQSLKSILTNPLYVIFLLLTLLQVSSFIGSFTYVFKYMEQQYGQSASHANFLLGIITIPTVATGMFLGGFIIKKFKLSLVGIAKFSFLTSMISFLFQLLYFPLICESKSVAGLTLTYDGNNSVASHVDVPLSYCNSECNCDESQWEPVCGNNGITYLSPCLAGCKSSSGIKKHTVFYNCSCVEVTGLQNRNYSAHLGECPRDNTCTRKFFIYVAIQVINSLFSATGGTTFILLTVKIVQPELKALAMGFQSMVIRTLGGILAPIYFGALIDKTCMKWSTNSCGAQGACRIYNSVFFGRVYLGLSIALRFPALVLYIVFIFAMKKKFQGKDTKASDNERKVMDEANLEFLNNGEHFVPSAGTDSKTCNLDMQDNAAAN
Chain of CYP2C19 (P33261 whole entry): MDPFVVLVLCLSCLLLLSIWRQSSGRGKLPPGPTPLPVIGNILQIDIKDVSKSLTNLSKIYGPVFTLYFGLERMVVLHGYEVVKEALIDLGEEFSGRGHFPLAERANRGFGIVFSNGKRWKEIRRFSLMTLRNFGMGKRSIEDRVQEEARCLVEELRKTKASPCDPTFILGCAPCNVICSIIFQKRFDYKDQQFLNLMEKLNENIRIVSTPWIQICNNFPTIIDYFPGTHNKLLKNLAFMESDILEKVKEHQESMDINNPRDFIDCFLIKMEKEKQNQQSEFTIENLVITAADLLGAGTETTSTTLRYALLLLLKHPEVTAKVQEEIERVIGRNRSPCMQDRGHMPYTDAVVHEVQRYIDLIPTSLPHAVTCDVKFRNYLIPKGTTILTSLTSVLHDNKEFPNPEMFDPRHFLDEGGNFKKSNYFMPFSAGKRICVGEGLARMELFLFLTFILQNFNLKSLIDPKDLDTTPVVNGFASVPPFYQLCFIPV
Chain of MAOA (P21397 whole entry, species assumed, the tested form may be a part): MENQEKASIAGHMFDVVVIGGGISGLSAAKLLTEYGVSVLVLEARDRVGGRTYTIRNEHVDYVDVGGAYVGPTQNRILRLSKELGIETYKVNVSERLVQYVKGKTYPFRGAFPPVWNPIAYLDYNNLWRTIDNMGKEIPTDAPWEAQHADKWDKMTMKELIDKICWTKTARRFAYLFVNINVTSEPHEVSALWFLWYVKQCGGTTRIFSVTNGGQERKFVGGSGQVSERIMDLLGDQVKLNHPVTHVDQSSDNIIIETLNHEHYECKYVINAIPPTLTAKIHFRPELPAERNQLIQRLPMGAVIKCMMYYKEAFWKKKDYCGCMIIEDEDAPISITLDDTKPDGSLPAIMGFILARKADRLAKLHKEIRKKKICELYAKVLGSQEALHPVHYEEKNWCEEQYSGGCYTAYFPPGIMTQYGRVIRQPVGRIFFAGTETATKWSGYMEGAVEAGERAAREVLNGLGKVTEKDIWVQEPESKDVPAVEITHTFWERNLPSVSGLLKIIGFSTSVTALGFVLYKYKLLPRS
Chain of CYP2B6 (P20813 whole entry): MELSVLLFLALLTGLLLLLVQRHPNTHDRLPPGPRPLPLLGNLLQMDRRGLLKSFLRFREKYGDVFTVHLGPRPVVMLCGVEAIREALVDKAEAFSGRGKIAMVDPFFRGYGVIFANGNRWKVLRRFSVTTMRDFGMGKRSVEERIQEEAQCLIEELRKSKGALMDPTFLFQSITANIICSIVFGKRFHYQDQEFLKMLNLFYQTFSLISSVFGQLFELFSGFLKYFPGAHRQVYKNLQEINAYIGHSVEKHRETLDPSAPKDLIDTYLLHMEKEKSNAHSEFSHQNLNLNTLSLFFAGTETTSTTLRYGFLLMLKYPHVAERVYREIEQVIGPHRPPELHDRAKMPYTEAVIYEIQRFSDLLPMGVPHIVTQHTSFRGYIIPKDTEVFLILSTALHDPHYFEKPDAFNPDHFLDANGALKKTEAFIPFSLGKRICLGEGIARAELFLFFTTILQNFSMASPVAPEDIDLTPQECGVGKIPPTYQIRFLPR

## ZD2-N3-Gd(HP-DO3A) [MT218]
Gd; pH 5 (0.05 M acetate), 25°C
  duration of chelation stability: at least 30 days
Gd; pH 5, 37.5°C, 0.50 mM ZnCl2, at least 30 days
  dissociation of MT218 in the presence of Zn(II) ions: did not cause dissociation
Gd; pH 5, 37.5°C, acetate buffer
  stability of MT218: stable
Gd; pH 5, 37.5°C, with 0.25 mM DOTA, DTPA, HP-DO3A or EDTA
  stability of MT218 in the presence of free chelating ligands: Loss of MT218 was observed
[1]; CYP1A2 group
  MT218 remaining: 105%
[1]; CYP2B6 group
  MT218 remaining: 117%
[1]; CYP2C8 group
  MT218 remaining: 101%
[1]; CYP2C9 group
  MT218 remaining: 98.8%
[1]; CYP2C19 group
  MT218 remaining: 105%
[1]; CYP2D6 group
  MT218 remaining: 109%
[1]; CYP3A4 group
  MT218 remaining: 99.1%
CYP2C19
  inhibition of CYP2C19 activity: did not inhibit
OATP1B3
  inhibition of OATP1B3 transporter activity: no inhibition potential
OAT3
  inhibition of OAT3 transporter activity: no inhibition potential
MAOA
  inhibition rate: 10.21%
[2]; [3]
  AUC: 10940 ng·h/mL
  AUCINF: 11130 ng·h/mL
  C0: 75.09 µg/mL
  Cl: 9.4683 mL/min/kg
  MRT: 17.4 min
  T1/2: 16.8 min
  Vz: 0.22422 L/kg
[2]; [4]
  AUC: 27840 ng·h/mL
  AUCINF: 28020 ng·h/mL
  C0: 158.07 µg/mL
  Cl: 9.5898 mL/min/kg
  MRT: 20.4 min
  T1/2: 19.2 min
  Vz: 0.27335 L/kg
[2]; [5]
  AUC: 58600 ng·h/mL
  AUCINF: 58710 ng·h/mL
  C0: 209.22 µg/mL
  Cl: 9.2098 mL/min/kg
  MRT: 25.8 min
  T1/2: 19.2 min
  Vz: 0.2564 L/kg
[2]; [6]
  AUC: 11080 ng·h/mL
  AUCINF: 11180 ng·h/mL
  C0: 49.09 µg/mL
  Cl: 9.6403 mL/min/kg
  MRT: 22.2 min
  T1/2: 18 min
  Vz: 0.24309 L/kg
[2]; [7]
  AUC: 28860 ng·h/mL
  AUCINF: 29010 ng·h/mL
  C0: 115.85 µg/mL
  Cl: 9.172 mL/min/kg
  MRT: 24 min
  T1/2: 18.6 min
  Vz: 0.24018 L/kg
[2]; [8]
  AUC: 53170 ng·h/mL
  AUCINF: 53230 ng·h/mL
  C0: 248.60 µg/mL
  Cl: 9.855 mL/min/kg
  MRT: 22.2 min
  T1/2: 18 min
  Vz: 0.25524 L/kg
[2]; AUC(dose)/AUC(low dose), SD rat ♀, 0.04 mmol/kg
  AUC Ratio: 1
[2]; AUC(dose)/AUC(low dose), SD rat ♂, 0.04 mmol/kg
  AUC Ratio: 1
[2]; AUC(high dose)/AUC(low dose), SD rat ♀, 0.2 mmol/kg
  AUC Ratio: 5.36
[2]; AUC(high dose)/AUC(low dose), SD rat ♂, 0.2 mmol/kg
  AUC Ratio: 4.80
[2]; AUC(middle dose)/AUC(low dose), SD rat ♀, 0.1 mmol/kg
  AUC Ratio: 2.55
[2]; AUC(middle dose)/AUC(low dose), SD rat ♂, 0.1 mmol/kg
  AUC Ratio: 2.61
[2]; rats, 0.1 mmol/kg IV
  mean plasma elimination half-life (t1/2): 18.6 min
Excretion in SD rats; SD rats, 0.1 mmol/kg single IV, within 6 days, ICP-MS
  total excretion of injected Gd in bile, feces, and urine: 100.01% ± 10.85% of the injected dose
Excretion in SD rats; rats, single dose, within the first 8 hours postinjection
  injected dose excreted in urine: Greater than 80%
Beagle dogs; dog, single dosing
  NOAEL: not established
Beagle dogs; dogs, any dose group, up to 0.70 mmol/kg/d
  mortality or moribundity: no mortality or morbidity; also recorded: No mortality or moribundity
Beagle dogs; dogs, any dose level
  clinical observations (body weight, food consumption, temperature, ophthalmoscopy, hematology, coagulation, clinical chemistry, urinalysis): No MT218-related changes
Beagle dogs; dogs, both sexes, repeated 0.21 mmol/kg/d and 0.70 mmol/kg/d
  pathological findings: reversible renal tubule degeneration
Beagle dogs; dogs, repeated daily IV dose for 14 days
  NOAEL: 0.07 mmol/kg/day
Beagle dogs; dogs, repeated low doses 0.07 mmol/kg/d
  pathological findings: No renal abnormality
Beagle dogs; dogs, single dose 0.70 mmol/kg, no longer evident on day 15
  pathological findings: mild bilateral tubule degeneration of proximal and distal tubules
Beagle dogs; dogs, single- and repeated-medium and high-dose groups, disappeared after dosing completion
  clinical signs during the dosing period: Sporadic symptoms of emesis, retching, and salivation
Beagle dogs; female dogs, high dose 0.70 mmol/kg/d IV
  accumulation ratio AUC0–24h (D14)/AUC0–24h (D1) of Gd: 1.00
Beagle dogs; female dogs, low dose 0.07 mmol/kg/d IV
  accumulation ratio AUC0–24h (D14)/AUC0–24h (D1) of Gd: 0.91
Beagle dogs; female dogs, medium dose 0.21 mmol/kg/d IV
  accumulation ratio AUC0–24h (D14)/AUC0–24h (D1) of Gd: 0.99
Beagle dogs; male dogs, high dose 0.70 mmol/kg/d IV
  accumulation ratio AUC0–24h (D14)/AUC0–24h (D1) of Gd: 1.02
Beagle dogs; male dogs, low dose 0.07 mmol/kg/d IV
  accumulation ratio AUC0–24h (D14)/AUC0–24h (D1) of Gd: 0.92
Beagle dogs; male dogs, medium dose 0.21 mmol/kg/d IV
  accumulation ratio AUC0–24h (D14)/AUC0–24h (D1) of Gd: 1.07
CYP2B6
  inhibition of CYP2B6 activity: did not inhibit
CYP1A2; 100 μM, human hepatocytes, 1 of the 3 lots of cells
  mRNA expression level of CYP1A2 vs vehicle controls: 2.10 fold
CYP1A2; human primary hepatocytes, 1, 10, and 100 μM
  induction on enzyme activity of CYP1A2: no induction
hERG; 30.69 μM
  average inhibition of the hERG currents: 36.87% ± 6.93%
hERG; 103.54 μM
  average inhibition of the hERG currents: 52.19% ± 0.82%
